This is a sample that favours compounds with a hit; in the whole collection about 1.9% have one here.
MT stabilizer – microtubule stabilizers in HeLa cells; % tubulin-high responders, % at 10 µM; AID 2205; HeLa tubulin immunostaining HCS, 24 h; share of cells brighter than vehicle mean+2SD; actives 0.83% (n = 200,000);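 active = plate Z-score above 3 for both tubulin-high and condensed-nucleus cell shares, with cell loss under 80%, at 10 µM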;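 note: anti alpha tubulin signal scored within the nucleus-defined area of each cell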
Furin inh – blocks human furin protease activity; P09958; actives 0.061% (n = 220,000); purified furin, fluorogenic substrate cleavage; inhibition, % at 20 µM or 30 µM; in the data active = inhibition above about 25%
Target sequence (P09958 108-714 limits assumed): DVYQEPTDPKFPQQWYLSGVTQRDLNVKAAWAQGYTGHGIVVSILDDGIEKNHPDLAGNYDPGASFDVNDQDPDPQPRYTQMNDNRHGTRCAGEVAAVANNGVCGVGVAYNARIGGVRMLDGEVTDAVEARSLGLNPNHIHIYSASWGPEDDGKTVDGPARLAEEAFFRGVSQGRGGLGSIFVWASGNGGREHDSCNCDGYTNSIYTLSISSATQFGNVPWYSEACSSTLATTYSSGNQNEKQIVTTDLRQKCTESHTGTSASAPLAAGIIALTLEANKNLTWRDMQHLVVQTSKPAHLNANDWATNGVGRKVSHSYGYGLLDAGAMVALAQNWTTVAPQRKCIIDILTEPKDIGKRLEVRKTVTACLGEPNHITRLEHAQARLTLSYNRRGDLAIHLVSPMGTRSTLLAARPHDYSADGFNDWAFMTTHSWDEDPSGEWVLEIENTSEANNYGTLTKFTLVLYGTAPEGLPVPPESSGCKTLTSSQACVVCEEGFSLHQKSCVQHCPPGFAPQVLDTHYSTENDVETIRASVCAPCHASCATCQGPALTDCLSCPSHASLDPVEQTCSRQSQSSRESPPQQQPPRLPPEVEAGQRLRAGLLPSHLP
HSV augment – increases HSV replication in cells | HSV replication augmentation in cells, fold increase | maximum fold increase | actives 0.005% (n = 220,000); in the data active = maximum fold increase above about 1.5; inconclusive = no clear call, values can overlap the other calls; tested in PC3 cells
bCat nuc transl – beta-catenin nuclear translocation modulation. nuclear translocation activity, % at 5 µM. AID 1665. actives 0.3% (n = 190,000). HeLa beta-catenin nuclear translocation, immunofluorescence imaging;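 active = nuclear translocation activity above 50% at 5 µM, with a well cell count of 50 or more; inconclusive = wells under 50 cells across six images, flagged as toxic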;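 note: per-cell ratio of nuclear to cytoplasmic median beta-catenin stain intensity; plate controls were DMSO negative control for no effect and GSK-3 inhibitor IX positive control for full effect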
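System: Human HeLa cells, endogenous beta-catenin | Compound dosing: 5 µM primary, 0.02–20 µM confirmation | Timing: 24 h compound exposure at 37°C, 5% CO2 | Measured by: Fluorescence imaging of beta-catenin antibody stain plus DAPI | Read-out basis: % activation of per-cell nuclear versus cytoplasmic median beta-catenin signal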
Autophagy mod – alters autophagy in cells; MEF GFP-LC3 puncta imaging; test concentration mostly 10 µM; calls only at 10 µM (by protocol); actives 0.98% (n = 190,000); AID 463193;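 active = percentage of spot-positive cells more than 3 SD above its plate mean, without a fluorescence outlier flag or 80% toxicity; inconclusive = no clear call, values can overlap the other calls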;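 note: spot-positive cell cutoff set from DMSO-treated cells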
Insulin prom up – MIN6 insulin promoter up-regulation; MIN6 insulin promoter-GFP reporter, high-content imaging; active compounds read high; AID 1625; z-score at 5 µM; actives 0.3% (n = 190,000);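 active = z-score above 3 at 5 µM with at least 500 cells counted in the well; inconclusive = wells under 500 cells, flagged as cytotoxic or low count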
Numbers without * were called inactive; i = inactive; ? = inconclusive; . = no result shown; + = active, no number.

SMILES | MT stabilizer | Furin inh | HSV augment | bCat nuc transl | Autophagy mod | Insulin prom up
Cc1[nH]c2ccccc2c1/C=N/Nc1ccc([N+](=O)[O-])cc1 | 5 | -11 | ? | 0 | + | .
Cc1ccc(NC(=O)Nc2ccno2)cc1 | . | -34 | i | -2 | . | -1.8
CC(/C=N/NC(=O)c1cc(-c2ccccc2)nc2ccccc12)=C\c1ccco1 | 7 | -6 | i | 155* | i | -0.41
CCCCc1[nH]c(=O)c(C#N)c2c1CCCC2 | 5 | -3 | i | . | i | .
Cc1nnc(NC(=O)c2sc3nc(-c4cccs4)cc(C(F)(F)F)c3c2N)s1 | 5 | 3 | ? | 3 | + | .
CC(Oc1ccc(Cl)cc1Cl)C(=O)N(C)c1ccccc1 (centres undefined) | 2 | -11 | i | 1 | i | -0.57
N#C/C(=C/c1ccc(N2CCOCC2)o1)c1ccc(Br)cc1 | 5 | -6 | i | 19 | + | .
CCc1nnc(N2C(=O)c3ccccc3C2(O)c2ccccc2)s1 (centres undefined) | . | -10 | i | 1 | . | -0.16
COc1ccc(CN(Cc2cc3cccc(C)c3n3nnnc23)C(=O)N2CCOCC2)cc1 | 2 | -25 | i | 0 | i | .
Cc1ccc(S(=O)(=O)N(CCC(=O)Nc2ccc(OC(F)(F)F)cc2)c2ccccc2)cc1 | 2 | -25 | i | 4 | i | 0.01
CCOC(=O)c1sc(NC(=O)CSc2nc3c(cc2C#N)CCCCCC3)c(C#N)c1C | 3 | -26 | . | 0 | + | -0.89
CCOc1ccc(C(=O)NCc2cccnc2)cc1[N+](=O)[O-] | 3 | -8 | i | 0 | i | 0.2
CC(=O)Nc1ccc(C(=O)OCC(=O)NCc2ccc(Cl)cc2)cc1 | 32* | -18 | i | 50* | i | 0.15
C=CCOc1c(Cl)cc(CNc2ccc(N(C)C)cc2)cc1OC | 32* | -15 | i | 4 | i | 1.2
Cn1cc(Br)c(-c2cccc(N3C(=O)CCCC3=O)c2)n1 | . | 1 | i | 0 | . | .
Cc1cc(NC(=S)N(Cc2ccc(Br)cc2)Cc2ccc(C(=O)O)cc2)ccc1Cl | 3 | -18 | i | 4 | i | 3.8*
CCN(CC)c1ccc2cc(C(C)=O)c(=O)oc2c1 | 2 | 18 | ? | -2 | i | 0.96
COc1ccc([N+](=O)[O-])cc1NC(=O)c1ccc(C)o1 | 2 | -16 | i | -9 | i | -0.28
CCOC(=O)C1=C(C)NC(C)=C(C(=O)OCC)C1c1cc2ccc(C)cc2[nH]c1=O | 45* | -12 | i | . | i | -0.23
COc1cccc(OC)c1OCCNCC1CSc2ccccc2O1 (centres undefined) | . | . | i | . | . | .
COc1cc(S(=O)(=O)Nc2cccnc2)ccc1F | 5 | -17 | i | 20 | i | -0.2
Cc1ccc(-n2cc(-c3ccccc3)c3c(N4CCOCC4)ncnc32)cc1 | 2 | -13 | i | 0 | + | -1.4
C[C@H](N=C1NS(=O)(=O)c2ccccc21)C(=O)OCc1cc([N+](=O)[O-])cc2c1OCOC2 | . | -22 | i | -2 | . | -0.68
C=CCn1c(SCc2csc(C)n2)nc2sc3c(c2c1=O)CCC(C)C3 (centres undefined) | 26* | -1 | i | 1 | i | .
C=CCCC(=O)Nc1nc(C)c(-c2csc(Nc3ccccc3OC)n2)s1 | 36 | -16 | i | 56* | i | -1.6
SMILES | MT stabilizer | Furin inh | HSV augment | bCat nuc transl | Autophagy mod | Insulin prom up
O=C1/C(=C/c2cccnc2)SC(=S)N1Nc1ccccc1 | . | -3 | i | 2 | . | -0.37
O=C(N/N=C/c1cccc(Oc2ccccc2)c1)c1ccccc1Br | 27* | -13 | i | 4 | i | 0.27
CN(C)c1ccc(CN(C(=O)c2ccc(Cl)c([N+](=O)[O-])c2)C2CCS(=O)(=O)C2)cc1 (centres undefined) | . | -26 | i | 0 | . | -0.53
Cc1ccc(SCc2cn3c(C)cc(C)nc3n2)cc1 | . | -24 | i | 0 | . | -0.27
Cc1ccccc1NCC(=O)N/N=C/c1c[nH]c2ccccc12 | 4 | -26 | i | 2 | i | 4*
CCc1ccc2[nH]c(=O)c(CN(CCN(CC)CC)C(=O)Nc3ccccc3OC)cc2c1 | 3 | -19 | i | -1 | + | -1.4
Cc1ccc(CN=C(N)Nc2nc(C)cc(C)n2)cc1 | 12* | -17 | i | 42 | i | -1.9
CCOC(=O)c1ccc(N/C=C\C(=O)c2cccc(OC)c2)cc1 | 2 | -21 | i | 4 | i | -0.07
Cc1cc(NC(=O)CSc2nc(-c3ccco3)cc(C(F)(F)F)n2)n(-c2ccccc2)n1 | 44* | -6 | i | 12 | i | -1.3
COc1ccc(C(=O)c2cc([N+](=O)[O-])ccc2N2CCCC2)cc1 | 20* | -20 | i | -4 | i | 0.38
Cc1cc(C)n(-c2nc3sc4c(c3c(=O)[nH]2)CCCC4)n1 | 2 | -5 | . | 3 | + | .
CC(C)NC(=O)/C(C#N)=C\c1ccc(N(C)C)o1 | 3 | -10 | i | 0 | i | 12*
COc1ccc(NC(=O)CN(c2cc(C)cc(C)c2)S(=O)(=O)c2c(C)noc2C)cc1 | 4 | -13 | i | -6 | + | 0.6
N#Cc1sc2nc(-c3ccccc3)cc(C(F)(F)F)c2c1N | 4 | -6 | i | -3 | + | .
CC(=O)Nc1cccc(NC(=O)C(=O)c2cn(CC(=O)N3CCCCC3)c3ccccc23)c1 | 2 | -2 | i | 2 | i | .
Cc1ccc(CSc2nnc(-c3ccncc3)n2N)cc1 | . | -10 | i | 0 | . | 0.34
O=C(CC1(O)C(=O)N(CCc2ccccc2)c2ccccc21)c1ccccn1 (centres undefined) | 4 | -17 | i | 1 | i | 0.23
COCCOC(=O)c1[nH]c2c(c1C)C(=O)CC(c1ccccc1)C2 (centres undefined) | 25* | -17 | . | 95* | + | 0.06
Cc1ccc(-c2nnc(C)c(N3CCOCC3)n2)cc1 | 1 | -11 | i | -2 | i | 1.9
O=C(CSc1ccccc1)N/N=C/c1ccccc1O | 3 | -17 | i | 1 | i | -0.04
N#Cc1ccccc1Cn1cc(/C=C/[N+](=O)[O-])c2ccccc21 | 11 | -10 | i | 0 | i | 1.4
CCOc1ccccc1C(=O)NC(C)c1ccc2c(c1)OCO2 (centres undefined) | 42* | 11 | i | 20 | i | .
Cc1ccc(C2NC(=O)c3ccccc3N2)s1 (centres undefined) | 43* | -4 | i | 94* | i | -0.79
N#CC1=C(N)Oc2c(ccc3ccccc23)C1c1cccs1 (centres undefined) | 20* | -16 | i | 131* | + | -1.7
O=C(O)CCc1nn2c3ccccc3n(Cc3ccccc3F)c2nc1=O | 4 | -25 | i | -6 | i | -0.46
